Assay results taken from ChEMBL document CHEMBL3877317, “Quinazolinone derivatives: Synthesis and comparison of inhibitory mechanisms on α-glucosidase” (Bioorg Med Chem, 2017).
Active and inactive are the calls of the source. The calls are words filed in the database; no cut-off is given here.

Key:
[1] = Non-competitive inhibition of Saccharomyces cerevisiae alpha-glucosidase type 1 using p-nitro-phenyl-alpha-D-glucopyranoside as substrate preincubated for 10 mins followed by substrate addition measured after 5 mins every 10 secs by Lineweaver-Burk plot analysis
How it was run: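 Same pNPG assay (0.1 M potassium phosphate pH 6.8, A405 every 10 s, ambient temperature), inhibitor 0-24 µM (or 0-16 µM). Inhibition type assigned from Lineweaver-Burk plots. KI taken from the secondary plot.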

[2] = tested on: Saccharomyces cerevisiae; assay: Reversible inhibition of Saccharomyces cerevisiae alpha-glucosidase type 1 at 8 to 24 uM using p-nitro-phenyl-alpha-D-glucopyranoside as substrate preincubated for 10 mins followed by substrate addition measured after 5 mins every 10 secs
[3] = Inhibition of Saccharomyces cerevisiae alpha-glucosidase type 1 using p-nitro-phenyl-alpha-D-glucopyranoside as substrate preincubated for 10 mins followed by substrate addition measured after 5 mins every 10 secs
How it was run: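 Enzyme (7 U/mL, 50 µL) with sample at varied concentrations, then 5 mM pNPG (200 µL) in 0.1 M potassium phosphate pH 6.8. A405 read every 10 s at ambient temperature. Relative activity = slope with inhibitor / slope without × 100. Acarbose as positive control.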

[4] = tested on: Saccharomyces cerevisiae; assay: Binding affinity to Saccharomyces cerevisiae alpha-glucosidase type 1 assessed as fluorescence quenching by measuring relative fluorescence intensity at 60 uM by fluorescence spectrophotometric method
How it was run: (§1)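 Intrinsic enzyme fluorescence (peak 330 nm) recorded with excitation 280 nm, emission 300-500 nm, 25 °C. Enzyme 0.1 mg/mL in 0.1 mM sodium phosphate buffer; compound series 0-50 µM or 0-60 µM. Relative intensity expressed as F/F0 against enzyme alone.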

[5] = tested on: Saccharomyces cerevisiae; assay: Binding affinity to Saccharomyces cerevisiae alpha-glucosidase type 1 assessed as Stern-Volmer quenching constant at 25 degC by fluorescence spectrophotometric method
How it was run: (§2)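 Fluorescence quenching: enzyme (0.1 mg/mL, 50 µL) mixed with sample at varied concentrations in 0.1 mM sodium phosphate buffer, 25 °C. Excitation 280 nm, emission scanned 300-500 nm. F0/F plotted against [Q] and fitted to the Stern-Volmer equation (F0/F = 1 + Kqτ0[Q] = 1 + Ksv[Q]) to give Ksv and Kq.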

[6] = tested on: Saccharomyces cerevisiae; assay: Binding affinity to Saccharomyces cerevisiae alpha-glucosidase type 1 assessed as quenching velocity constant of biomolecular reaction at 25 degC by fluorescence spectrophotometric method; how it was run: as §2
[7] = tested on: Saccharomyces cerevisiae; assay: Binding affinity to Saccharomyces cerevisiae alpha-glucosidase type 1 at 25 degC by fluorescence spectrophotometric method
[8] = tested on: Saccharomyces cerevisiae; assay: Binding affinity to Saccharomyces cerevisiae alpha-glucosidase type 1 assessed as fluorescence quenching by measuring relative fluorescence intensity at 50 uM by fluorescence spectrophotometric method; how it was run: as §1

SMILES	Ki [1] [µM]	inhibition [2]	IC50 [3] [µM]	Activity [4] [%]	KSV [5]	Kq [6]	K [7] [×10⁴ L/mol]	Activity [8] [%]
O=c1[nH]c(-c2ccc(Br)cc2)nc2ccccc12	10.6	Active	15.6	69.3	7.26 ×10³ L/mol	7.26 ×10¹¹ L/mol.s	1.25	
Oc1nc(-c2ccc(F)cc2)nc2ccccc12			> 57.2					
C[C@H]1O[C@H](O[C@H]2[C@H](O)[C@@H](O)[C@@H](O[C@H]3[C@H](O)[C@@H](O)C(O)O[C@@H]3CO)O[C@@H]2CO)[C@H](O)[C@@H](O)[C@@H]1N[C@H]1C=C(CO)[C@@H](O)[C@H](O)[C@H]1O (stereo partly specified) [ACARBOSE]			475					
O=c1[nH]c(-c2ccc(Cl)cc2)nc2ccccc12	9.1	Active	12.5		3.1 ×10⁴ L/mol	3.1 ×10¹² L/mol.s	1.78	39.3
